From ChEMBL document CHEMBL3124806, “Imidazopyridine-fused [1,3]-diazepinones: synthesis and antiproliferative activity” (Eur J Med Chem, 2014)
Activity calls are given as the source filed them. No cut-off for these calls is given here.

Key:
[1] = system: MDA-MB-435; test: Induction of apoptosis in human MDA-MB-435 cells assessed as nuclei fragmentation at 5 uM after 20 hrs by Hoechst 33342 staining-based phase-contrast microscopy; assay type: functional, cell-based
[2] = system: MDA-MB-435; test: Induction of apoptosis in human MDA-MB-435 cells assessed as dispersed and rounded cells at 5 uM after 20 hrs by Hoechst 33342 staining-based phase-contrast microscopy; assay type: functional, cell-based
Method in brief: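 MDA-MB-435 human melanoma cells were grown in Ham's F12/DMEM (1:1) with 10% FCS and antibiotics at 37 °C under 5% CO₂. Cells were exposed to 5 μM compound or left untreated. They were imaged by phase-contrast microscopy 20 h after treatment.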

[3] = system: SK-MEL-2; test: Cytotoxicity against human SK-MEL-2 cells assessed as cell growth at 10 uM after 48 hrs by MTT assay relative to untreated control; assay type: functional; conditions: SK-MEL-2, 48 h, read-out: Activity
Method in brief: (§1)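 Melanoma lines grown at 37 °C in humidified 5% CO2: MDA-MB-435 in DMEM/Ham's F12 1:1 with 10% FCS and antibiotics, SK-MEL-2 in RPMI-1640 with 10% FCS. Cells plated 24 h, then exposed 48 h to 100–0.01 µM (dilutions from fresh 100 µM stock in medium). MTT 0.5 mg/mL added for 4 h, crystals dissolved in EtOH/DMSO 1:1, absorbance read at 540 nm. Mean ± SD of three independent experiments.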

[4] = Cytotoxicity against human CAL-1 cells assessed as cell growth at 10 uM after 48 hrs by MTT assay relative to untreated control; assay type: functional; conditions: CAL1, 48 h, read-out: Activity
Method in brief: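 CAL1 melanoma cells grown in DMEM with 2 mM L-glutamine and 10% FCS at 37 °C, 5% CO2. Seeded at 10^4 cells/well, grown 24 h, then treated 48 h across 100–0.01 μM (compounds dissolved in medium). Read-out: 0.5 mg mL⁻¹ MTT for 4 h, crystals dissolved in EtOH/DMSO 1:1, absorbance at 540 nm.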

[5] = system: MDA-MB-468; test: Cytotoxicity against human MDA-MB-468 cells after 48 hrs by SRB assay; assay type: functional; conditions: MDA-MB-468, 48 h
Method in brief: (§2)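 NCI-60 five-dose screen: cells exposed continuously for 48 h across 100 to 0.01 µM. Growth or viability estimated by sulforhodamine B protein staining, read spectrophotometrically against untreated controls; IC50 taken from the dose-response.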

[6] = system: BT-549; test: Cytotoxicity against human BT549 cells after 48 hrs by SRB assay; assay type: functional; conditions: BT-549, 48 h
Method in brief: (§3)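 NCI-60 five-dose testing, 100 to 0.01 µM, under a 48 h continuous-exposure protocol. Growth estimated by SRB protein assay, read spectrophotometrically against untreated controls; IC50 derived from the dose-response.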

[7] = system: MDA-MB-231; test: Cytotoxicity against human MDA-MB-231 cells after 48 hrs by SRB assay; assay type: functional; conditions: MDA-MB-231, 48 h; method in brief: as §2
[8] = Cytotoxicity against human Hs578T cells after 48 hrs by SRB assay; assay type: functional; conditions: Hs-578T; method in brief: as §3
[9] = system: MCF7; test: Cytotoxicity against human MCF7 cells after 48 hrs by SRB assay; assay type: functional; conditions: MCF7, 48 h; method in brief: as §3
[10] = system: SN12C; test: Cytotoxicity against human SN12C cells after 48 hrs by SRB assay; assay type: functional
Method in brief: (§4)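 NCI-60 five-dose mode on the full human tumour line panel. Concentrations ran from 100 to 0.01 µM with 48 h continuous exposure. Growth was estimated by SRB protein staining against untreated controls, and IC50 values were derived from the dose–response.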

[11] = system: TK-10; test: Cytotoxicity against human TK10 cells after 48 hrs by SRB assay; assay type: functional; conditions: TK-10, 48 h; method in brief: as §4
[12] = system: ACHN; test: Cytotoxicity against human ACHN cells after 48 hrs by SRB assay; assay type: functional; method in brief: as §3
[13] = system: A498; test: Cytotoxicity against human A498 cells after 48 hrs by SRB assay; assay type: functional; conditions: A498, 48 h; method in brief: as §3
[14] = Cytotoxicity against human OVCAR4 cells after 48 hrs by SRB assay; assay type: functional; conditions: OVCAR-4, 48 h; method in brief: as §2
[15] = system: IGROV-1; test: Cytotoxicity against human IGROV1 cells after 48 hrs by SRB assay; assay type: functional; conditions: IGROV-1, 48 h; method in brief: as §3
[16] = system: SK-MEL-5; test: Cytotoxicity against human SK-MEL-5 cells after 48 hrs by SRB assay; assay type: functional; conditions: SK-MEL-5, 48 h; method in brief: as §4
[17] = system: SK-MEL-28; test: Cytotoxicity against human SK-MEL-28 cells after 48 hrs by SRB assay; assay type: functional; conditions: SK-MEL-28, 48 h; method in brief: as §2
[18] = system: SK-MEL-2; test: Cytotoxicity against human SK-MEL-2 cells after 48 hrs by SRB assay; assay type: functional; conditions: SK-MEL-2, 48 h; method in brief: as §2
[19] = system: Malme-3M; test: Cytotoxicity against human MALME-3M cells after 48 hrs by SRB assay; assay type: functional; method in brief: as §3
[20] = system: U-251; test: Cytotoxicity against human U251 cells after 48 hrs by SRB assay; assay type: functional; conditions: U-251, 48 h; method in brief: as §4
[21] = system: SNB-75; test: Cytotoxicity against human SNB75 cells after 48 hrs by SRB assay; assay type: functional; conditions: SNB-75, 48 h; method in brief: as §4
[22] = system: HT-29; test: Cytotoxicity against human HT-29 cells after 48 hrs by SRB assay; assay type: functional; conditions: HT-29, 48 h; method in brief: as §3
[23] = system: A549; test: Cytotoxicity against human A549 cells after 48 hrs by SRB assay; assay type: functional; conditions: A549, 48 h; method in brief: as §3
[24] = system: RPMI-8226; test: Cytotoxicity against human RPMI8226 cells after 48 hrs by SRB assay; assay type: functional; conditions: RPMI-8226, 48 h; method in brief: as §2
[25] = system: CCRF-CEM; test: Cytotoxicity against human CCRF-CEM cells after 48 hrs by SRB assay; assay type: functional; method in brief: as §3
[26] = system: MDA-MB-435; test: Cytotoxicity against human MDA-MB-435 cells assessed as reduction in cell growth at 1 to 10 uM after 48 hrs by MTT assay relative to untreated control; assay type: functional; parameters: scale not given: the % may be the effect or the level left; method in brief: as §1
[27] = read-out: LC50 (the source's name)

For `C[C@@H]1NC(c2ccc(Br)cc2)=Nc2nc3ccccn3c2C1=O`, the Activity [1] was “Active”, the Activity [2] was “Active” and the growth at 10 µM [3] was 32%. It also gave a growth at 10 µM [4] of 12%, a GI50 [5] of 1980 nM and a TGI [5] of 5.12 µM. The CC50 [5, 27] was > 100 µM, the GI50 [6] was 5.49 µM and the TGI [6] was > 100 µM. For the same molecule, the CC50 [6, 27] was > 100 µM, the GI50 [7] was 6.08 µM and the TGI [7] was > 100 µM. The CC50 [7, 27] was > 100 µM, the GI50 [8] was 2810 nM and the TGI [8] was 52 µM. The CC50 [8, 27] was > 100 µM, the GI50 [9] was 2990 nM and the TGI [9] was > 100 µM. The CC50 [9, 27] was > 100 µM, the GI50 [10] was 17.6 µM and the TGI [10] was > 100 µM. For the same molecule, the CC50 [10, 27] was > 100 µM, the GI50 [11] was 21 µM and the TGI [11] was > 100 µM. For the same molecule, the CC50 [11, 27] was > 100 µM, the GI50 [12] was 6.75 µM and the TGI [12] was > 100 µM. For the same molecule, the CC50 [12, 27] was > 100 µM, the GI50 [13] was 3.26 µM and the TGI [13] was 38.2 µM. The CC50 [13, 27] was > 100 µM, the GI50 [14] was 17.9 µM and the TGI [14] was > 100 µM. The CC50 [14, 27] was > 100 µM, the GI50 [15] was 51.9 µM and the TGI [15] was > 100 µM. The CC50 [15, 27] was > 100 µM, the GI50 [16] was 2240 nM and the TGI [16] was 40.5 µM. The CC50 [16, 27] was > 100 µM, the GI50 [17] was 9.51 µM and the TGI [17] was > 100 µM. The CC50 [17, 27] was > 100 µM, the GI50 [18] was 15.7 µM and the TGI [18] was > 100 µM. The CC50 [18, 27] was > 100 µM, the GI50 [19] was 15.2 µM and the TGI [19] was > 100 µM. For the same molecule, the CC50 [19, 27] was > 100 µM, the GI50 [20] was 6.64 µM and the TGI [20] was > 100 µM. For the same molecule, the CC50 [20, 27] was > 100 µM, the GI50 [21] was 700 nM and the TGI [21] was 7.06 µM. For the same molecule, the CC50 [21, 27] was > 100 µM, the GI50 [22] was 3.73 µM and the TGI [22] was > 100 µM. The CC50 [22, 27] was > 100 µM, the GI50 [23] was 6.7 µM and the TGI [23] was > 100 µM. For the same molecule, the CC50 [23, 27] was > 100 µM, the GI50 [24] was 7.31 µM and the TGI [24] was > 100 µM. For the same molecule, the CC50 [24, 27] was > 100 µM, the GI50 [25] was 6.56 µM and the TGI [25] was > 100 µM. The CC50 [25, 27] was > 100 µM.

In the case of `C[C@@H]1NC(c2ccccc2)=Nc2nc3ccccn3c2C1=O`, the Activity [26] is reported as 20%.
